Sampled rows, rich in hits. Any-hit rate of the full collection: about 1.5%.
Platelet DG rel: inhibitors of platelet dense granule secretion, primary screen, cell-based, MLPCN, human platelets; human platelet-rich plasma, SFLLRN dense granule ATP release, luminescence; inhibition, %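 (compounds screened at 7.5 µM in platelet-rich plasma)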; 300,000 tested, 0.22% active; AID 1663, 2009;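 active means mean replicate score, as percent of positive control, at or above 50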
PPC-1+TRAIL kill: compounds killing PPC-1 cancer cells with TRAIL present, primary screen, TRAIL potentiator project, ATPLite luminescence, uHTS; PPC-1 cells + TRAIL, ATPLite viability luminescence; cell killing (% activity), % at 4 µM or 5 µM; 220,000 tested, 0.41% active; AID 1443, 2008;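 active means cell killing above 50% in the first pass at 4 µM, then a duplicate retest at 5 µM averaging 50% or more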;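 further: plate controls were cells with TRAIL plus DMSO for no effect and medium-only wells lacking cells for full effect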
Hep lipid drop: inhibitors of hepatocyte lipid droplet formation, primary screen, imaging, high-throughput imaging, BODIPY stain; inhibition, % at 6.5 µM; AML12 mouse hepatocytes, oleate lipid droplets; 240,000 tested, 0.4% active; AID 1656, 2009;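 active means lipid droplet intensity inhibited by at least 50%, with more than 500 cells counted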
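material = mouse AML12 hepatocyte cell line, fixed after treatment | also added = 100 µM oleic acid challenge | doses = compound at 6.5 µM only | schedule = overnight exposure | technique = Image-based BODIPY and DAPI two-channel analysis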
STAT3 inh: IL-6 driven STAT3 reporter inhibitors, primary screen, U3A cells, luciferase, luminescence, MLSCN library; IL-6 STAT3-luciferase reporter; host cell line lacks STAT1; inhibition, % at 5.5 µM; 190,000 tested, 0.89% active; AID 862, 2007;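 active means inhibition above the mean inhibition across all screened compounds plus 3 SD, cut at about 44% in these data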;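 further: 0% = DMSO only wells and 100% = 100 µM nifuroxazide control wells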
TAG inh: inhibitors of triacylglycerol accumulation, primary screen, cell-based, uHTS, fluorescence, H9c2; inhibition, % at 12.5 µM; 230,000 tested, 0.66% active; H9c2 cells, Nile Red lipid (TAG) fluorescence; cells loaded with 200 µM oleic acid;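 active means pattern-corrected inhibition of lipid staining of at least 50% with the nuclear-stain viability signal not falling by more than 50%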;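 further: 0% = DMSO wells and 100% = triacsin C control wells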
STAT1 inh: STAT1 signaling inhibitors, primary screen, cell-based, HTS, luciferase reporter | NIH 3T3 STAT1-luciferase reporter, IFN-gamma, luminescence | inhibition, % at 5.5 µM | 200,000 tested, 0.35% active | AID 920, 2007;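 active means inhibition above a set limit, the mean inhibition across all tested compounds plus 3 SD, cut at about 34% in these data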;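 further: 0% = IFN-gamma with DMSO and 100% = IFN-gamma with 300 µM nifuroxazide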
Starred values were filed as active, the others as inactive.

For COc1cccc(Nc2ncnc3ccccc23)c1 the results were Platelet DG rel 7, PPC-1+TRAIL kill 27, Hep lipid drop -2, STAT3 inh 5 and STAT1 inh -19.
`O=C(O)/C=C/c1cccc(NC(=O)c2ccccc2)c1` gave Platelet DG rel 64*, PPC-1+TRAIL kill 18, Hep lipid drop 0 and TAG inh 11.
For CCn1c(C(=O)N2CCC(C(=O)NCCCSC3CCCCC3)CC2)cc2sccc21 the results were Platelet DG rel 69*, PPC-1+TRAIL kill 13, STAT3 inh -7, TAG inh 3 and STAT1 inh 6.
C/C(=C\C(=O)c1ccc(C)cc1)Nc1cccc(O)c1 was read as Platelet DG rel 9, PPC-1+TRAIL kill 27, STAT3 inh 24 and STAT1 inh -1.
`O=C(Nc1ccc(OC(F)(F)F)cc1)c1cc(S(=O)(=O)N2CCCCC2)ccc1N1CCOCC1` gave TAG inh -11.
For CCN1CCCC1CNC(=O)c1cc2c(-c3ccc(Cl)cc3)nn(C)c2s1 (stereo unspecified) the results were Platelet DG rel 19, PPC-1+TRAIL kill -2, STAT3 inh -72, TAG inh 53* and STAT1 inh 6.
For O=C(Nc1ccc(Cl)cc1)c1csc([C@@H]2O[C@H](CO)[C@@H](O)[C@H]2O)n1 the results were TAG inh -2.
`Cc1ccc(N=Nc2cc(C)ccc2N)cc1` gave Platelet DG rel 70*, PPC-1+TRAIL kill 34, Hep lipid drop 23 and TAG inh 16.
Screening O=C(COC(=O)/C=C/c1cn(-c2ccccc2)nc1-c1ccc2c(c1)OCCO2)NC1CCS(=O)(=O)C1 (stereo unspecified) returned Platelet DG rel 52*, PPC-1+TRAIL kill 11, Hep lipid drop 0 and TAG inh 34.
Screening Cc1nnc(NC(=O)C2COc3ccccc3O2)s1 (stereo unspecified) returned Platelet DG rel -1, PPC-1+TRAIL kill -2, STAT3 inh -14, TAG inh -33 and STAT1 inh -33.
Cc1cccc(NC(=O)CC2SC(=O)N(c3ccccc3)C2=O)c1 (stereo unspecified) was read as Platelet DG rel 67*, PPC-1+TRAIL kill 12, Hep lipid drop 18, STAT3 inh 1, TAG inh 1 and STAT1 inh -3.
`Cc1cccc(NC(=O)c2ccc(NCCO)c([N+](=O)[O-])c2)n1` gave Platelet DG rel 85*, PPC-1+TRAIL kill 11, Hep lipid drop 1 and TAG inh 19.
Screening O=C(c1ccc(COc2ccccc2Cl)o1)N1CCCC1 returned Platelet DG rel -7, PPC-1+TRAIL kill 1, Hep lipid drop 0, STAT3 inh 19, TAG inh -10 and STAT1 inh 35*.
For O=C(Nc1ccc(-c2nc3ncccc3o2)cc1)c1ccc(Br)o1 the results were Platelet DG rel -1, PPC-1+TRAIL kill 30, Hep lipid drop 56*, STAT3 inh 25, TAG inh 69* and STAT1 inh -7.
CC(=O)Oc1ccc(-c2nc(-c3cccnc3)no2)cc1 was read as Platelet DG rel 79*, PPC-1+TRAIL kill 24, Hep lipid drop -5, STAT3 inh 33, TAG inh 8 and STAT1 inh -15.
`COc1ccc(/C(N)=N/OC(=O)c2ccco2)cc1` gave Platelet DG rel 14, PPC-1+TRAIL kill 34, Hep lipid drop 3, STAT3 inh 57*, TAG inh 9 and STAT1 inh 53*.
`CCOc1cc2nc(-c3ccc(OC)c(OC)c3)nc(NCCCN3CCOCC3)c2cc1OC` gave Platelet DG rel 3, PPC-1+TRAIL kill 8, Hep lipid drop 26, STAT3 inh 5, TAG inh 56* and STAT1 inh -1.
For COc1ccc(CCNC(=O)CCOc2ccc(C)cc2)cc1OC the results were Platelet DG rel 7, Hep lipid drop 7 and TAG inh 23.
For CCC(C)Nc1nc(C)nc2c1oc1ccccc12 (stereo unspecified) the results were Platelet DG rel -9, PPC-1+TRAIL kill -18, Hep lipid drop -1 and TAG inh -20.
O=C(O)c1ccc(N/N=C/c2ccc(-c3ccc(Cl)cc3Cl)o2)cc1 was read as Platelet DG rel 2, PPC-1+TRAIL kill -18, Hep lipid drop 27 and TAG inh 53*.
For NC(c1csc(Nc2nncc3ccccc23)n1)C1CCCCC1 (stereo unspecified) the results were TAG inh 33.
For CCNC(=S)N/N=C/c1ccc(C(=O)O)cc1 the results were Platelet DG rel 20, PPC-1+TRAIL kill 12, Hep lipid drop 3, STAT3 inh -6, TAG inh -8 and STAT1 inh -16.
`Cc1ccc(C#N)c(SCc2nnc(-c3ccc(Cl)cc3)o2)n1` gave Platelet DG rel -7, PPC-1+TRAIL kill 64*, Hep lipid drop -13, STAT3 inh 34 and STAT1 inh -25.
`O=C(NCc1ccccc1)c1cccc(COc2ccc(Cl)cc2)c1` gave Platelet DG rel -1, PPC-1+TRAIL kill 5, STAT3 inh 5, TAG inh 0 and STAT1 inh -26.
CC(C)(C)c1ccc(CC(=O)N2CCC2(C)C(=O)NS(=O)(=O)c2ccc(F)cc2F)cc1 (stereo unspecified) was read as TAG inh -15.
Screening C=CCN1C(=O)N(CC=C)c2cccc3cccc1c23 returned Platelet DG rel 2 and Hep lipid drop -1.
O=[N+]([O-])c1ccccc1N/N=C/c1c[nH]c2ccccc12 was read as Platelet DG rel 3, PPC-1+TRAIL kill 18, STAT3 inh -118, TAG inh 82* and STAT1 inh -57.
Screening O=C(Nc1ccc(C(=O)N2CCCCC2)cc1)C1CC1 returned TAG inh -19.
For COC(=O)C1=C(C)N(Cc2ccccc2)C(=NCc2cccc(Cl)c2)N[C@H]1c1cccc(F)c1 the results were TAG inh 120*.
`O=C(NCc1ccco1)c1cc2ccc(O)cc2oc1=O` gave Platelet DG rel 70*, PPC-1+TRAIL kill 6, Hep lipid drop -5, STAT3 inh 18, TAG inh 10 and STAT1 inh 11.
COc1cc(-c2nc(-c3ccc(NC(=O)c4ccc(Br)o4)cc3)no2)cc(OC)c1OC was read as Platelet DG rel -8, PPC-1+TRAIL kill -17, Hep lipid drop -19, STAT3 inh 1, TAG inh 51* and STAT1 inh -14.
Screening CN1C[C@@H]2C(c3ccc(Cl)nc3)C3(c4ccc(C#N)cc4)CC2(C3)[C@H]1c1ccccc1 (stereo partly specified) returned Platelet DG rel 2, PPC-1+TRAIL kill 29, Hep lipid drop 3 and TAG inh 5.
For O=C1C=CC(=O)N1c1ccc2c(c1)C(NC(=O)C(F)(F)F)c1ccccc1-2 (stereo unspecified) the results were TAG inh -25.
COc1ccccc1C(C[N+](=O)[O-])c1c(N)n(C)c(=O)n(C)c1=O (stereo unspecified) was read as Platelet DG rel 19, PPC-1+TRAIL kill 10, Hep lipid drop -2 and TAG inh 52*.

Source: PubChem (several laboratories)
